Assay results reported in ChEMBL document CHEMBL4049407, “Positional Scanning Identifies the Molecular Determinants of a High Affinity Multi-Leucine Inhibitor for Furin and PACE4” (J Med Chem, 2017).
Square brackets hold non-standard residues; d marks the D form. Peptide text beside a SMILES is read from it. * marks the point of attachment. NH(4-amidinobenzyl) = N=C(N)c1ccc(CN*)cc1

Columns and labels:
[1] = biological target: T1, Proprotein convertase subtilisin/kexin type 6 (Homo sapiens, UniProt P29122); test: Inhibition of recombinant human PACE4 expressed in drosophila S2 cells using pyrGlu-Arg-Thr-Lys-Arg-7-amido-4-methylcoumarin as substrate after 60 mins by spectrofluorometry method; type: cell-based
T1 sequence (P29122 whole entry): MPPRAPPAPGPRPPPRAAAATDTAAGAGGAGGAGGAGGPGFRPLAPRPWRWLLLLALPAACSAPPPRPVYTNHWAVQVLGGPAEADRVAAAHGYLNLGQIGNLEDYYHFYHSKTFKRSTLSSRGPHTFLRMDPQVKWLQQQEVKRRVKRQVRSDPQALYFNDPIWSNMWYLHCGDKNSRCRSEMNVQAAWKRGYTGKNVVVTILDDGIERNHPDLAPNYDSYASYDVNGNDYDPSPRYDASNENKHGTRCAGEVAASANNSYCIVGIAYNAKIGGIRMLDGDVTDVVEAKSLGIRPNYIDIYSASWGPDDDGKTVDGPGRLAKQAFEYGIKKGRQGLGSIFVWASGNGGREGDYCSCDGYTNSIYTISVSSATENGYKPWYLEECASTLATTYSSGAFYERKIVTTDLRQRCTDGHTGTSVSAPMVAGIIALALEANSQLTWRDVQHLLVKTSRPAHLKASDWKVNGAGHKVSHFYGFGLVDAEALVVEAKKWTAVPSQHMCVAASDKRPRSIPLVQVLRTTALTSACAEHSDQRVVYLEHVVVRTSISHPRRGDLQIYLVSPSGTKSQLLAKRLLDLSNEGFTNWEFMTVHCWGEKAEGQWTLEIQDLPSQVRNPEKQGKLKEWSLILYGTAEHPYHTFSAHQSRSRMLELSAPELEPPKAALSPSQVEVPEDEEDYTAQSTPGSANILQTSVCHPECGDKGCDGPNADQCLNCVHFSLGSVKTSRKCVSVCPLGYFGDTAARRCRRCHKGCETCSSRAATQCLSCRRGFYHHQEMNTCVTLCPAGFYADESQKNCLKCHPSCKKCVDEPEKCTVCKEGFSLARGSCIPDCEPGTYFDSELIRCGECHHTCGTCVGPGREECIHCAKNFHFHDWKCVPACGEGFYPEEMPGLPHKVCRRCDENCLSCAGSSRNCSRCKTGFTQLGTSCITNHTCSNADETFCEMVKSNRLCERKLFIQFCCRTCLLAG
Procedure, shortened: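 Human recombinant purified PACE4 at 2 units/100 µL (20.18 nM), in 20 mM BisTris pH 6.5, 1 mM CaCl2, 1.8 mg/mL BSA. Substrate 100 µM, KM 4.035 µM. Inhibitor 1 nM to 10 µM; 60 min at 37°C. Fluorescence ex 370 / em 460 nm. Ki by Morrison tight-binding equation; three independent experiments, mean ± SD.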

LNCaP = test: Antiproliferative activity against human LNCAP cells assessed as reduction in metabolic activity after 72 hrs by MTT assay; type: functional, cell-based
Procedure, shortened: (§1)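 Cells kept at 37°C, 5% CO2 in RPMI 1640 (DU145 with 5% FBS, 1500 cells/well; LNCaP with 10% FBS, 2500 cells/well) on poly-L-lysine coated plates. Peptides added 24 h after plating in fresh serum medium at 0, 1, 10, 25, 50, 75, 100, 250 µM for 72 h. MTT 1 mg/mL final for 4 h; formazan dissolved in 2-propanol HCl. Signal normalised to water vehicle; IC50 from dose-response curves.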

DU-145 = test: Antiproliferative activity against human DU145 cells assessed as reduction in metabolic activity after 72 hrs by MTT assay; type: functional, cell-based; conditions: DU-145, 72 h; procedure, shortened: as §1
Homo sapiens = species on record: Homo sapiens; test: Selectivity index, ratio of Ki for recombinant human furin expressed in drosophila S2 cells to Ki for recombinant human PACE4 expressed in drosophila S2 cells; type: cell-based
Procedure, shortened: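 Ratio Ki(furin)/Ki(PACE4). […] PACE4 buffer was BisTris pH 6.5; furin buffer was HEPES pH 7.5, or BisTris pH 6.5 for His peptides. Ki fitted by Morrison equation from three independent experiments.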

Furin = Furin (Homo sapiens, UniProt P09958); test: Inhibition of recombinant human furin expressed in drosophila S2 cells using pyrGlu-Arg-Thr-Lys-Arg-7-amido-4-methylcoumarin as substrate after 60 mins by spectrofluorometry method; type: cell-based
Chain of Furin (P09958 whole entry): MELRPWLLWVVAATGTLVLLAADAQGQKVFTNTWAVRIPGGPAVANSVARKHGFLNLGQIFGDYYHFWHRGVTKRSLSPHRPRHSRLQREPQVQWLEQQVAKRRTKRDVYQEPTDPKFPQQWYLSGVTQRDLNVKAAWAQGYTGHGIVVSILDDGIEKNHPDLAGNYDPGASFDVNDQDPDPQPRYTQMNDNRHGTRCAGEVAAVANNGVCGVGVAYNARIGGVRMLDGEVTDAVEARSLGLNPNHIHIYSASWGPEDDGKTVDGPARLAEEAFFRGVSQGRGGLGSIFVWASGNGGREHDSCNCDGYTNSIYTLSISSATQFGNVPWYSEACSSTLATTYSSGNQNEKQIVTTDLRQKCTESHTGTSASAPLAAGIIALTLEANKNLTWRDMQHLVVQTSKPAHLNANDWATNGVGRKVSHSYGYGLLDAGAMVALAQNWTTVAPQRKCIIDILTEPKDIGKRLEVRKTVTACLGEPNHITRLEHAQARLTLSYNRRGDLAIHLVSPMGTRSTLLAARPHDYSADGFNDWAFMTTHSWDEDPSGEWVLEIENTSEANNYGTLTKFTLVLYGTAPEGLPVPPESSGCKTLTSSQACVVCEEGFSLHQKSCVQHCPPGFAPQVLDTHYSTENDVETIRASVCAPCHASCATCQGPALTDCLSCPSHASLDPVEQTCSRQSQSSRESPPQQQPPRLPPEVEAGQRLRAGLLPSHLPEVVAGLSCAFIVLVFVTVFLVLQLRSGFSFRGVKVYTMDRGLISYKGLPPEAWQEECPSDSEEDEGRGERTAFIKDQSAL
Procedure, shortened: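 Human recombinant purified furin at 2 units/100 µL (0.54 nM), in 100 mM HEPES pH 7.5, 1 mM CaCl2, 1 mM β-mercaptoethanol, 1.8 mg/mL BSA. His-containing peptides run instead in 20 mM BisTris pH 6.5 with the same additives. Substrate 100 µM, KM 5.04 µM. Inhibitor 1 nM to 10 µM; 60 min at 37°C. Fluorescence ex 370 / em 460 nm. Ki by Morrison equation; triplicate experiments, mean ± SD.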

Compound	Ki [1]	IC50 (LNCaP)	IC50 (DU-145)	Ki (Furin)	Ratio Ki (Homo sapiens)
CC(=O)N[C@@H](CCC(=O)O)C(=O)N[C@@H](CC(C)C)C(=O)N[C@@H](CC(C)C)C(=O)N[C@@H](CC(C)C)C(=O)N[C@@H](CCCNC(=N)N)C(=O)N[C@H](C(=O)N[C@@H](CCCCN)C(=O)NCc1ccc(C(=N)N)cc1)C(C)C (Ac-ELLLRVK-{NH(4-amidinobenzyl)})	0.008 µM	120 µM	150 µM	0.007 µM	0.9
CC(=O)N[C@@H](Cc1c[nH]c2ccccc12)C(=O)N[C@@H](CC(C)C)C(=O)N[C@@H](CC(C)C)C(=O)N[C@@H](CC(C)C)C(=O)N[C@@H](CCCNC(=N)N)C(=O)N[C@H](C(=O)N[C@@H](CCCCN)C(=O)NCc1ccc(C(=N)N)cc1)C(C)C (Ac-WLLLRVK-{NH(4-amidinobenzyl)})	0.009 µM	39 µM	23 µM	0.006 µM	0.7
CC(=O)N[C@@H](CC(C)C)C(=O)N[C@@H](CC(C)C)C(=O)N[C@@H](CC(C)C)C(=O)N[C@@H](CCC(N)=O)C(=O)N[C@@H](CCCNC(=N)N)C(=O)N[C@H](C(=O)N[C@@H](CCCCN)C(=O)NCc1ccc(C(=N)N)cc1)C(C)C (Ac-LLLQRVK-{NH(4-amidinobenzyl)})	0.005 µM	26 µM	12 µM	0.004 µM	0.8
CC(=O)N[C@@H](Cc1ccccc1)C(=O)N[C@@H](CC(C)C)C(=O)N[C@@H](CC(C)C)C(=O)N[C@@H](CC(C)C)C(=O)N[C@@H](CCCNC(=N)N)C(=O)N[C@H](C(=O)N[C@@H](CCCCN)C(=O)NCc1ccc(C(=N)N)cc1)C(C)C (Ac-FLLLRVK-{NH(4-amidinobenzyl)})	0.009 µM	41 µM	30 µM	0.009 µM	1
CC(=O)N[C@@H](CC(C)C)C(=O)N[C@@H](Cc1c[nH]c2ccccc12)C(=O)N[C@@H](CC(C)C)C(=O)N[C@@H](CC(C)C)C(=O)N[C@@H](CCCNC(=N)N)C(=O)N[C@H](C(=O)N[C@@H](CCCCN)C(=O)NCc1ccc(C(=N)N)cc1)C(C)C (Ac-LWLLRVK-{NH(4-amidinobenzyl)})	0.008 µM	50 µM	35 µM	0.013 µM	1.6
CC[C@H](C)[C@H](NC(=O)[C@H](CC(C)C)NC(=O)[C@H](CC(C)C)NC(C)=O)C(=O)N[C@@H](CC(C)C)C(=O)N[C@@H](CCCNC(=N)N)C(=O)N[C@H](C(=O)N[C@@H](CCCCN)C(=O)NCc1ccc(C(=N)N)cc1)C(C)C (Ac-LLILRVK-{NH(4-amidinobenzyl)})	0.01 µM	80 µM	32 µM	0.03 µM	3
CC[C@H](C)[C@H](NC(=O)[C@H](CC(C)C)NC(=O)[C@@H](CC(C)C)NC(C)=O)C(=O)N[C@H](C(=O)N[C@@H](CCCNC(=N)N)C(=O)N[C@H](C(=O)N[C@@H](CCCCN)C(=O)NCc1ccc(C(=N)N)cc1)C(C)C)[C@@H](C)CC	0.014 µM	60 µM	37 µM	0.0117 µM	0.8
CC(=O)N[C@@H](CC(C)C)C(=O)N[C@@H](CC(C)C)C(=O)N[C@@H](Cc1ccccc1)C(=O)N[C@@H](CC(C)C)C(=O)N[C@@H](CCCNC(=N)N)C(=O)N[C@H](C(=O)N[C@@H](CCCCN)C(=O)NCc1ccc(C(=N)N)cc1)C(C)C (Ac-LLFLRVK-{NH(4-amidinobenzyl)})	0.016 µM	40 µM	38 µM	0.005 µM	0.3
CC(=O)N[C@@H](CC(=O)O)C(=O)N[C@@H](CC(C)C)C(=O)N[C@@H](CC(C)C)C(=O)N[C@@H](CC(C)C)C(=O)N[C@@H](CCCNC(=N)N)C(=O)N[C@H](C(=O)N[C@@H](CCCCN)C(=O)NCc1ccc(C(=N)N)cc1)C(C)C (Ac-DLLLRVK-{NH(4-amidinobenzyl)})	0.012 µM	40 µM	90 µM	0.008 µM	0.7
CC(=O)N[C@@H](CO)C(=O)N[C@@H](CC(C)C)C(=O)N[C@@H](CC(C)C)C(=O)N[C@@H](CC(C)C)C(=O)N[C@@H](CCCNC(=N)N)C(=O)N[C@H](C(=O)N[C@@H](CCCCN)C(=O)NCc1ccc(C(=N)N)cc1)C(C)C (Ac-SLLLRVK-{NH(4-amidinobenzyl)})	0.006 µM	> 250 µM	100 µM	0.004 µM	0.7

Continued, in another order:

Ki [1]	IC50 (LNCaP)	IC50 (DU-145)	Ki (Furin)	Compound	Ratio Ki (Homo sapiens)
0.0021 µM	60 µM	45 µM	0.004 µM	CC(=O)N[C@@H](CC(C)C)C(=O)N[C@@H](CC(C)C)C(=O)N[C@@H](CC(C)C)C(=O)N[C@H](C(=O)N[C@@H](CCCNC(=N)N)C(=O)N[C@H](C(=O)N[C@@H](CCCCN)C(=O)NCc1ccc(C(=N)N)cc1)C(C)C)C(C)C (Ac-LLLVRVK-{NH(4-amidinobenzyl)})	1.9
0.005 µM	40 µM	27 µM	0.005 µM	CC[C@H](C)[C@H](NC(C)=O)C(=O)N[C@@H](CC(C)C)C(=O)N[C@@H](CC(C)C)C(=O)N[C@@H](CC(C)C)C(=O)N[C@@H](CCCNC(=N)N)C(=O)N[C@H](C(=O)N[C@@H](CCCCN)C(=O)NCc1ccc(C(=N)N)cc1)C(C)C (Ac-ILLLRVK-{NH(4-amidinobenzyl)})	1
0.0049 µM	40 µM	25 µM	0.0098 µM	CC(=O)N[C@H](CC(C)C)C(=O)N[C@@H](CC(C)C)C(=O)N[C@@H](CC(C)C)C(=O)N[C@@H](CC(C)C)C(=O)N[C@@H](CCCNC(=N)N)C(=O)N[C@H](C(=O)N[C@@H](CCCCN)C(=O)NCc1ccc(C(=N)N)cc1)C(C)C (Ac-[dL]LLLRVK-{NH(4-amidinobenzyl)})	2
0.004 µM	110 µM	140 µM	0.0024 µM	CC(=O)N[C@H](C(=O)N[C@@H](CC(C)C)C(=O)N[C@@H](CC(C)C)C(=O)N[C@@H](CC(C)C)C(=O)N[C@@H](CCCNC(=N)N)C(=O)N[C@H](C(=O)N[C@@H](CCCCN)C(=O)NCc1ccc(C(=N)N)cc1)C(C)C)[C@@H](C)O (Ac-TLLLRVK-{NH(4-amidinobenzyl)})	0.6
0.005 µM	70 µM	75 µM	0.004 µM	CC(=O)N[C@H](C(=O)N[C@@H](CC(C)C)C(=O)N[C@@H](CC(C)C)C(=O)N[C@@H](CC(C)C)C(=O)N[C@@H](CCCNC(=N)N)C(=O)N[C@H](C(=O)N[C@@H](CCCCN)C(=O)NCc1ccc(C(=N)N)cc1)C(C)C)C(C)C (Ac-VLLLRVK-{NH(4-amidinobenzyl)})	0.8
0.004 µM	50 µM	40 µM	0.006 µM	CC(=O)N[C@@H](CC(C)C)C(=O)N[C@@H](CC(C)C)C(=O)N[C@@H](CC(C)C)C(=O)N[C@@H](Cc1ccccc1)C(=O)N[C@@H](CCCNC(=N)N)C(=O)N[C@H](C(=O)N[C@@H](CCCCN)C(=O)NCc1ccc(C(=N)N)cc1)C(C)C (Ac-LLLFRVK-{NH(4-amidinobenzyl)})	1.5
